Screens from PubChem BioAssay.
Most compounds without a hit are left out; they make up all but 0.85% or so of the library.
zfTRPN1 agonist: zebrafish TRPN1 channel agonists, primary screen, cell-based, HEK293, calcium fluorescence; activation, % at 3 µM; HEK293 zebrafish TRPN1-YFP, Fluo-8 calcium fluorescence; 100% = response to 87 µM carbachol; 220,000 tested, 0.18% active; transient receptor potential cation channel N1 (TRPN1/NompC), Danio rerio; AID 1424, 2008;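 active means activation above its plate's cutoff, the mean activation of test wells on that plate plus 3 SD, cut at about 19% in these data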
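System: zebrafish TRPN1-YFP in HEK293 cells / Dosing: 3 µM single point / Timing: dye loading 1 h at 37 °C, then 30 min room temperature / Signal: Fluo-8 calcium fluorescence, excitation 470-495 nm, emission 515-575 nm / Read-out basis: percent activation from peak over basal fluorescence ratio, control-normalized / Control set: high carbachol 87 µM, low DMSO alone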
TRPML3 agonist: human TRPML3 channel agonists, primary screen, cell-based, HEK293 TRPML3-YFP, Fluo-8 calcium fluorescence, 3 µM; Mucolipin-3 (Homo sapiens), Q8TDD5; 100% = the carbachol control signal; activation, % at 3 µM; 220,000 tested, 0.29% active; AID 1448, 2008;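 active means activation above its plate's cutoff, the mean activation of the plate's test wells plus 3 SD, cut at about 12% in these data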
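system = HEK293 cells stably carrying human TRPML3-YFP | doses = one concentration, 3 µM nominal, 0.3% DMSO | timing = dye loading 1 h 37 °C then 30 min ambient, 125 s read | detection = Fluo-8 calcium dye fluorescence, ex 470-495, em 515-575 nm | benchmarks = high control carbachol 87 µM, low control DMSO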
V1R ag counter: agonists of human V1a receptor, primary screen, counter-screen for OXTR agonist project, fluorescence, CHO-V1R cells. activation, % at 3 µM. 320,000 tested, 0.25% active. Fluo-8 calcium fluorescence, agonist mode; 0% DMSO, 100% 3 nM vasopressin. AID 2797, 2010;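 active means activation above the mean activation of all tested compounds plus 3 SD, per screening run, cut at about 20% in these data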;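 further: signal is peak over basal fluorescence ratio across a 100 second FLIPR read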
CRFR2-BP ag: agonists of CRF-BP/CRF-R2 complex, primary screen, cell-based, HEK293, calcium dye fluorescence, uHTS; CRF-binding protein / CRF receptor 2 complex (human); calcium dye fluorescence (FLIPR); percent of saturating CRF peptide response; activation, % at 13.2 µM; 350,000 tested, 0.46% active;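 active means activation of at least 50%, plus an integration ratio under a set limit after plate pattern correction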
OXTR agonist: human OXTR agonists, primary screen, fluorescence, CHO-OTR cells, Fluo-8 calcium | 320,000 tested, 0.32% active | Fluo-8 calcium fluorescence; normalized: DMSO 0%, oxytocin 100% | AID 2435, 2010 | Oxytocin receptor (Homo sapiens), P30559 | activation, % at 3 µM;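 active means activation above the mean of all tested compounds plus 3 SD, cutoff set per screening run, cut at about 20% in these data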;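 further: peak over basal fluorescence ratio from a 100 s FLIPR kinetic read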
Target sequence (P30559 whole entry, looked up): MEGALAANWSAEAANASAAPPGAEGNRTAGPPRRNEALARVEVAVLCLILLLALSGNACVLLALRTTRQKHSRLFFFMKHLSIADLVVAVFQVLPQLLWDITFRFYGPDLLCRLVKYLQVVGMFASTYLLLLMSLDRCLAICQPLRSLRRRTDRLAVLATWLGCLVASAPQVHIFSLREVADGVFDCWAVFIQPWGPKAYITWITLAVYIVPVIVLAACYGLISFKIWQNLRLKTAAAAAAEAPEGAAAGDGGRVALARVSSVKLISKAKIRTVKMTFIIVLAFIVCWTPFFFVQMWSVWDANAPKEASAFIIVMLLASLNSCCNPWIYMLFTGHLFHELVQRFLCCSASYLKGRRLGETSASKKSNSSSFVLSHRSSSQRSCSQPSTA
OXTR potentiate: human OXTR potentiators, primary screen, fluorescence, CHO-OTR cells, Fluo-8 calcium. Oxytocin receptor (Homo sapiens), P30559. Fluo-8 calcium fluorescence, potentiator mode; 0% = oxytocin EC15, 100% = EC100. activation, % at 3 µM. 320,000 tested, 0.061% active;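 active means activation above that plate's cutoff, the mean activation of tested compounds plus 3 SD, cut at about 6.6% in these data, passing the limit was not always enough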
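Assay system: CHO cell line stably expressing human OTR | Also added: Oxytocin at about EC15, sub-maximal agonist stimulus | Times: Compound 6 min at room temperature before oxytocin, 100 s read | Measured by: Fluo-8 intracellular calcium fluorescence, ex 470-495, em 515-575 nm | Controls: EC15 oxytocin alone as 0%, 75 nM oxytocin as 100%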
Hits are given with their value; . = inactive; / = no result shown.

SMILES | zfTRPN1 agonist | TRPML3 agonist | V1R ag counter | CRFR2-BP ag | OXTR agonist | OXTR potentiate
CC(=NNC(=O)C(C)SC(C)C(=O)NN=C(C)c1cccnc1)c1cccnc1 (configuration not stated) | / | / | / | . | / | /
O=C1c2ccccc2C(=O)N1c1ncc(Cc2ccc(Cl)cc2)s1 | . | . | . | 208 | . | .
C#CCN1C(=O)S/C(=C/C=C/c2ccc(N(C)C)cc2)C1=O | . | . | 24 | 85 | 35 | .
O=C(C[C@H]1C/C=C\CC[C@H](Cc2ccc(F)cc2)C(=O)OC[C@H]2CCCN2C1=O)N[C@@H](CO)Cc1ccccc1 | / | / | . | . | . | .
O=C(O)c1ccc2c(c1)OCCCO2 | . | . | . | . | . | .
CNC(=O)C1CCN(S(=O)(=O)c2c(C)noc2/C=C/c2ccc(OC)cc2)CC1 | / | / | . | 54.3 | . | .
CCN1/C(=C/c2ccc3cc(C)ccc3[n+]2CC)Sc2ccc3sccc3c21 | / | / | . | . | . | .
O=C(Nc1ccc(OCC(F)(F)C(F)F)c(C(F)(F)F)c1)c1ccccc1 | . | . | . | . | . | .
Cc1cccc(C(=O)N[C@H](C(=O)NCCc2ccc(Cl)cc2)C(C)C)c1 | / | / | . | . | . | .
O=c1[nH]c2cc3c(cc2cc1C(c1nnnn1C1CCCC1)N1CCCc2ccccc21)OCCO3 (configuration not stated) | / | / | / | 57.4 | / | /
Cc1ccc(-n2nnnc2C(Cl)(Cl)c2nnnn2-c2ccc(C)cc2)cc1 | . | . | . | 72 | . | .
O=C(N1CCCCCC1)N1CCN(S(=O)(=O)c2ccccc2)CC1 | . | . | . | . | . | .
N=c1c2c(-c3ccccc3)c(-c3ccccc3)n(Cc3ccco3)c2ncn1Cc1ccco1 | . | . | 36 | . | 36 | .
Cc1cc(C)cc(NC(=O)c2nnn(Cc3cc(C)ccc3C)c2N)c1 | . | . | 41.7 | 53.6 | 35.4 | .
O=C(CN1CCCC1c1cccs1)N1CCN(S(=O)(=O)c2cccc(F)c2)CC1 (configuration not stated) | / | / | . | . | . | .
COc1ccc(C(=O)CCC(=O)Nc2cc(Cl)c(O)c(Cl)c2)cc1 | / | / | . | . | . | .
CCN1/C(=C2\SC(=S)N(Cc3ccccc3)C2=O)Sc2ccccc21 | . | . | . | 51 | . | .
Cc1ccc(N2C(=O)c3cccc4c(N)ccc(c34)C2=O)c2cccnc12 | 181.5 | 28.1 | 139.2 | 201.1 | 132.9 | .
CC(C)(C)N=Cc1c(O)ccc2oc3c(c12)CCCC3 | / | / | . | 51.2 | . | .
c1ccc2nc(-c3ccc(N4CCOCC4)cc3)ccc2c1 | . | . | . | . | . | .
O=C(NCc1cccc(Cl)c1)c1cccc(S(=O)(=O)N2CCCC2)c1 | / | / | . | 87 | . | .
COc1ccc(C(=O)O)cc1S(=O)(=O)N(C)CCc1cccnc1 | . | . | . | . | . | .
CCC/C(C(=O)NCCO)=C1/c2ccccc2C(=O)N1c1ccccc1 | / | / | . | . | . | .
O=C(Nc1ccccc1)Nc1ncc([N+](=O)[O-])s1 | 22.2 | 17.0 | / | . | / | /
CN(C)c1ccc(/C=C/c2cc[n+]([O-])cc2)cc1 | . | 11.9 | . | / | . | .
SMILES | zfTRPN1 agonist | TRPML3 agonist | V1R ag counter | CRFR2-BP ag | OXTR agonist | OXTR potentiate
O=C(NC(=S)Nc1ccc(F)cc1)c1ccc2c(c1)OCCO2 | . | . | . | 93 | . | .
CCn1c(=O)c(C(=O)NNC(=O)c2ccccc2Cl)c(O)c2ccccc21 | / | / | 41 | . | 22 | .
CCOC(=O)c1c(C)[nH]c(O)c1C=Nc1ccc(Cl)cc1 | . | . | . | . | . | .
COc1ccccc1C(=O)NNC1=C(C(=O)C(F)(F)F)CCC1 | . | . | . | 62 | . | .
COC(=O)c1cc(NC(=S)NCc2ccc(Cl)cc2)cc(C(=O)OC)c1 | . | . | . | . | . | .
Cn1c(N)c(C(=O)N2CCN(c3ccccc3)CC2)c(=O)n(C)c1=O | / | / | / | . | / | /
CCCc1nc2sc3ccccc3c(=O)c2c(=O)n1Cc1ccco1 | . | . | / | 54.6 | / | /
COc1cccc(/C=C/C(=O)OCC(=O)c2c(N)n(C)c(=O)n(C)c2=O)c1 | / | / | . | . | . | .
O=C(CCl)Nc1ncc(S(=O)(=O)c2ccc([N+](=O)[O-])cc2)s1 | / | / | . | . | . | .
CCCc1ccc(C(=O)NC(=O)c2ccccc2O)cc1 | 20.2 | . | . | 50.7 | . | .
Cc1ccc(N(C(=O)CNC(=O)c2ccco2)C(C(=O)NC2CCCC2)c2cccnc2)cc1F (configuration not stated) | / | / | . | . | . | .
Cc1c(NC(=O)CSc2ccccc2F)c(=O)n(-c2ccccc2)n1C | . | . | . | . | . | .
C/C=C/c1ccc2c(c1)O[C@H](CN(C)C(=O)NC1CCCC1)[C@H](C)CN([C@H](C)CO)S2(=O)=O | / | / | / | . | / | /
O=C(Nc1ccc(OCC(F)(F)C(F)F)c(C(F)(F)F)c1)c1ccccc1O | . | . | . | 60 | . | .
C[C@@H](NCCCn1ccc(NC(=O)OCc2ccccc2)nc1=O)c1cccc2ccccc12 | / | / | / | . | / | /
COc1ccc(C2C(C(=O)c3ccco3)=C(O)C(=O)N2c2nnc(C)s2)cc1 (configuration not stated) | . | . | . | . | . | .
CCOCCn1c(SCc2ccccc2)nc2c1c(=O)[nH]c(=O)n2C | / | / | . | . | . | .
CCOC1=C/C(=C/c2c(N)n3nc(CC(=O)N4CCCCC4)sc3nc2=O)C=CC1=O | / | / | . | 56.9 | . | .
CC(C)=CCC[C@](C)(OC1OC(COC2OCC(O)C(O)C2O)C(O)C(O)C1O)C1CC[C@]2(C)C1C(O)CC1[C@@]3(C)CCC(O[C@@H]4O[C@H](CO)C(O)C(O)C4O[C@@H]4OC(CO)C(O)C(O)C4O)C(C)(C)C3CC[C@]12C (some centres not stated) | / | / | . | . | . | .
C#CCOCCOCCOCCNc1nc(N2CCN(C(=O)CCCCCCCCCCNC(=O)[C@H]([C@@H](C)CC)n3cc(CCCCCN)nn3)CC2)nc(N2CCN(C(=O)CCCCCCCCCCNC(=O)[C@H]([C@@H](C)CC)n3cc(CCCCN=C(N)N)nn3)CC2)n1 | / | / | . | / | . | .
CCC1=NN(C(=O)c2ccc(Cl)cc2)C(O)(c2ccc(C)cc2)C1 (configuration not stated) | / | / | / | . | / | /
